# High-throughput results: PubChem BioAssay, several laboratories
# The full list was thinned out, with hits kept by preference.
# L major viab: Leishmania major promastigote growth inhibition; Leishmania major promastigotes, resazurin fluorescence viability; inhibition, % at 10 µM; 200,000 tested, 9% active; AID 1063; in the data active = inhibition above about 50%;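 also: promastigotes grown with compound for 44 hours at 28 °C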
# Hsp70 act: transcriptional activators of Hsp70. HeLa Hsp70 promoter luciferase reporter, luminescence; scaled: vehicle 0, proteasome-inhibitor control 100%. activation, % at 10 µM. 200,000 tested, 0.04% active;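 active = activation above the mean across all tested compounds plus 3 SD, cutoff set per campaign, cut at about 5.5% in these data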;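 also: 100% = MG132 at 30 µM as the positive control and 0% = DMSO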
# T cruzi inh: T. cruzi replication inhibition; T. cruzi beta-gal in NIH3T3, luminescence, 90 h; 300,000 tested, 1.4% active; inhibition, % (concentration not given with the values);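 active = mean inhibition across valid replicates above about 55%, limit read from the data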;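 also: signal also drops with host cell toxicity which is not excluded here; 0% = plate median of DMSO wells and 100% = zero luminescence signal; higher percent means less beta-gal luminescence so fewer parasites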
#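 Test system: β-gal T. cruzi (Tulahuen C4) inside NIH/3T3 cells / Quantity: 5,000 cells/well / Measured by: luminescence from GalScreen with 0.05% NP40, read after 60 min / Medium: DMEM plus 2% FBS / Measure: parasite load inhibition, % / Reagent: Tulahuen C4 trypomastigotes, 5000/well / Schedule: co-culture of at least 90 h after 3 h attachment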
# HSF-1 act: increases HSF-1 driven luciferase reporter signal. NIH3T3-HGL HSF-1 luciferase reporter, MG132, 8 h; 100% = twice DMSO control signal. activation, % at 9 µM. 300,000 tested, 1.7% active. AID 504408;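 active = mean replicate activation of at least 50% with a set share of replicates each reaching 50%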;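 also: 0% = median of the neutral control wells and 100% = twice that signal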
# HSF1 inhib: HSF1 inhibition; NIH3T3-HGL HSE-luciferase, MG132-induced, luminescence 8 h; hits give low values; activity change, negative = inhibition, % at 7.5 µM (by protocol); 300,000 tested, 0.77% active;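 active = more than half of replicate wells show activity change below -50%, luminescence cut by over half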;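 also: luciferase reports HSF-1 transcriptional activity via heat shock element; 0% = median of DMSO wells and -100% = zero luminescence signal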
# * = called active by the depositor; ? = inconclusive; . = no result given.
SMILES,L major viab,Hsp70 act,T cruzi inh,HSF-1 act,HSF1 inhib
COC(=O)c1c(NC(=O)CN2C(=O)NC3(CCC(C(C)(C)C)CC3)C2=O)sc2c1CCCCC2 (stereo not given),0,0,58*,.,.
COc1ccc(/C=C(\C#N)C(=O)NCCc2ccccc2)cc1OCc1ccccc1,96*,0,9,-16,2
O=C(CCN1CCC(c2cccs2)=N1)c1cccs1,.,.,0,65*,38
Cc1ccc(C(=O)Cn2c(C(=O)/C=C/c3ccccc3)nc3ccccc32)cc1,33,0,15,186*,166
CC(C)(C)OC(=O)N1CCC[C@H]1c1nnc(SCC(=O)Nc2ccc(Br)cc2)o1,.,.,-9,1,-5
CNC(=O)NC(=O)COC(=O)c1n[nH]c2ccccc12,.,.,11,15,8
Cc1cc(NC(=O)CCCn2cnc([N+](=O)[O-])n2)no1,2,0,58*,-9,-4
Cc1nnc(SCc2nc3ccccc3s2)n1-c1ccccc1,-5,0,30,12,7
O=C(Nc1scc(-c2ccc(F)cc2)c1C(=O)O)c1ccco1,-1,0,-8,27,18
O=C(COC(=O)/C=C/C(=O)OCC(=O)Nc1ccccc1F)Nc1ccccc1F,.,.,-8,66*,53
O=C(Oc1cccc2cccnc12)c1ccco1,99*,0,-13,9,-4
Oc1ccccc1N=Nc1ccccc1O,100*,0,59*,-6,-5
CCOc1ccccc1CNC(=O)c1ccc2c(c1)N(CC)CCS2,.,.,12,40,31
O=C(OCCCN1CCOCC1)c1ccc(O)c(O)c1,.,.,-6,-73,-65*
Cc1ccc2nc(/C(C#N)=C\c3ccc([N+](=O)[O-])o3)[nH]c2c1,100*,0,67*,-42,?
Cc1ccc(Nc2ncc3c(n2)CC(C)CC3=O)c(C)c1 (stereo not given),.,.,-10,59*,27
CC(C)N(Cc1nc(-c2ccc(Cl)cc2)no1)C(=O)CN(C)S(=O)(=O)c1ccc(Cl)cc1,12,0,56*,85*,38
CCOC(=O)C1(CCOc2ccccc2)CCN(CC=C(C)C)CC1,.,.,-4,1,-2
Cc1nc2cc(Nc3nnc(-c4ccccc4)c4ccccc34)ccc2n1C,88*,0,40,.,.
O=S(=O)(c1cccs1)N1CCN(C/C=C/c2ccccc2)CC1,9,0,9,1,4
CN(CC(=O)Nc1ccccc1Br)C(=O)CCCSc1nc2ccccc2[nH]1,.,.,-9,13,12
O=C1c2ccccc2C(Nc2ccc3c(c2)OCCO3)N1Cc1ccc2c(c1)OCO2 (stereo not given),3,0,1,-69,-64*
O=C(CS(=O)(=O)c1c[nH]c2ccccc12)N1CCCCCC1,-8,0,6,3,-1
C/C=C1\COC(C(=O)NCc2ccccc2)(C(F)(F)F)C=C1C=C(C)C (stereo not given),.,.,13,153*,135
CCCCCn1c(N2CCN(c3cccc(Cl)c3)CC2)nc2c1c(=O)[nH]c(=O)n2C,32,0,53,111*,58
SMILES,L major viab,Hsp70 act,T cruzi inh,HSF-1 act,HSF1 inhib
COc1ccccc1C(CCN(Cc1ccccc1)C(C)=O)c1ccco1 (stereo not given),.,.,5,.,.
CC1Cc2ccccc2N1S(=O)(=O)c1cccc(C(=O)N2CC(=O)Nc3ccccc32)c1 (stereo not given),.,.,5,4,6
O=C(COC(=O)c1ccc(NC(=O)C2CC=CCC2C(=O)O)cc1)c1ccccc1 (stereo not given),.,.,-9,27,3
CCn1c(CC(=O)Nc2ccc(F)cc2)nnc1SCC(=O)NC1CCCC1,.,.,-6,-4,-5
Clc1ccc(CN2CCC(c3nc4ccc(Cl)cc4[nH]3)CC2)cc1,99*,-1,51,.,.
Cn1c(CN2CCCCC2)nc2cc(NC(=O)c3cccc(Br)c3)ccc21,98*,0,28,-11,7
COc1ccc(/C=C/C(=O)Nc2ccccc2C(=O)O)cc1,-4,-1,-11,-43,-39
CC(C)(C)c1cc(Cl)ccc1OCCOCCN1CCCC1,.,.,47,1,3
CC(/C=C/c1ccccc1)=N/NC(=O)Cn1nnc(N)n1,.,.,7,3,1
N#Cc1c(NCc2ccccc2)ccnc1Cl,.,.,-1,6,-7
O=C(N/N=C/C(Br)=C/c1ccccc1)c1cnccn1,.,.,-13,259*,166
O=C(Oc1cccc2cccnc12)c1cccc([N+](=O)[O-])c1,34,0,-14,21,10
CSc1nc(N)c(C(=O)NC2CCCCC2)s1,.,.,-14,37,22
Cc1ccc(Sc2ccc([N+](=O)[O-])cc2[N+](=O)[O-])nc1,58*,0,25,12,7
COC(=O)CNC(c1ccccc1)c1cc(Br)ccc1N (stereo not given),.,.,9,74*,24
CCOC(=O)CN(C)Cc1cn[nH]c1-c1ccc2cc(OC)ccc2c1,.,.,-6,18,16
Cc1ccc(NC(=O)c2ccc(Cn3cc([N+](=O)[O-])cn3)cc2)c(C)c1,-9,0,-38,39,-4
CCn1c2ccccc2c2nc3cc(OC)c(OC)cc3nc21,73*,0,41,2,18
O=C(c1ccc(Cl)cc1)C1CCN(Cc2ccccc2)CC1,.,.,20,11,4
O=C(c1ccco1)N1CCN(C(c2ccc(Cl)cc2)c2nnnn2Cc2ccccc2)CC1 (stereo not given),85*,0,-5,3,1
COc1cc(CNCc2ccccn2)ccc1OCc1ccccc1Cl,94*,0,5,8,3
COc1ccc(/C=N/n2c(SC)nnc2-c2ccccc2)cc1C,63*,0,25,11,5
C=CCN=c1scc(-c2ccc(F)cc2)n1/N=C/c1ccccn1,9,0,-24,47,27
O=C(/C=C/c1ccc(Cl)cc1Cl)N(Cc1ccc(Cl)cc1)C1CCS(=O)(=O)C1 (stereo not given),88*,0,27,27,8
O=S(=O)(c1cccc(F)c1)N1CCN(Cc2ccc3c(c2)OCO3)CC1,74*,1,-4,-2,0
